From ChEMBL document CHEMBL3102734, “Inhibition of LOX by flavonoids: a structure-activity relationship study” (Eur J Med Chem, 2014)
Activity calls are given as the source filed them. No cut-off for these calls is given here.

How the values were obtained:
[1] = biological target: T1, Seed linoleate 13S-lipoxygenase-1 (Glycine max) (UniProt P08170); test: Binding affinity to soybean LOX-1 at 1248 uM by STD-[1H] NMR spectroscopic analysis
T1 sequence (whole entry): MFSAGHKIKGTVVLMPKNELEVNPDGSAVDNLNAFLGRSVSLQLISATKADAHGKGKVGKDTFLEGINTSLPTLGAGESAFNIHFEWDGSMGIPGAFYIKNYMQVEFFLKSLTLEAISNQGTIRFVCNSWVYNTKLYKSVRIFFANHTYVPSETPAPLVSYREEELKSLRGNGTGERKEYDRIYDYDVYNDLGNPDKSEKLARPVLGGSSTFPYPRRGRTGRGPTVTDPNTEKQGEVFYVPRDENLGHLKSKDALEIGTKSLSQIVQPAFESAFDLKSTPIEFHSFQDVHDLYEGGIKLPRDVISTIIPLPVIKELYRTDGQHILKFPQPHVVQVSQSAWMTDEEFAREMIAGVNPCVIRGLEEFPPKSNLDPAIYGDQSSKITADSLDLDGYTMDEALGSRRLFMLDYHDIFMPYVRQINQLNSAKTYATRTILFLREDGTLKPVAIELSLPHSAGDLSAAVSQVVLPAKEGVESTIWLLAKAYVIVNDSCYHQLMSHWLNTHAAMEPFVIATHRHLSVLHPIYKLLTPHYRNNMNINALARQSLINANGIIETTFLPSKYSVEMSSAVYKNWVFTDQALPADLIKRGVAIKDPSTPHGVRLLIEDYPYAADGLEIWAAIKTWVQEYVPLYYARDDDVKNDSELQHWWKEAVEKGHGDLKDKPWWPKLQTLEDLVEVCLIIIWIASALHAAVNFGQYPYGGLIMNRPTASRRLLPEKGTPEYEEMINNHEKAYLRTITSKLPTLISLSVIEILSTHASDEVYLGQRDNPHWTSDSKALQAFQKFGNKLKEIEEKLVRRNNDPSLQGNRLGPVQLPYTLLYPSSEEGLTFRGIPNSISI
Summary of the method: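 STD-1H NMR at 37 °C, 600 MHz, cryoprobe. Lyophilized soybean LOX-1 in Tris buffer (20 mM Tris, 7 mM (NH4)2SO4, 3.5 mM MgCl2, 0.3 mM DTT in D2O, pH 9.0). Ligand added from a 16.6 mM DMSO-d6 stock. Final concentrations: LOX 4 μM, ligand 1248 μM, ratio 300:1. On-resonance saturation at 1.0 ppm; off-resonance reference at 20000 Hz.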

[2] = biological target: T2, Seed linoleate 13S-lipoxygenase-1 (Glycine max, UniProt P08170); test: Mixed noncompetitive type inhibition of soybean LOX-1 using linoleic acid as substrate preincubated for 5 mins followed by substrate addition by Lineweaver-Burk plot analysis
T2 sequence (P08170 whole entry): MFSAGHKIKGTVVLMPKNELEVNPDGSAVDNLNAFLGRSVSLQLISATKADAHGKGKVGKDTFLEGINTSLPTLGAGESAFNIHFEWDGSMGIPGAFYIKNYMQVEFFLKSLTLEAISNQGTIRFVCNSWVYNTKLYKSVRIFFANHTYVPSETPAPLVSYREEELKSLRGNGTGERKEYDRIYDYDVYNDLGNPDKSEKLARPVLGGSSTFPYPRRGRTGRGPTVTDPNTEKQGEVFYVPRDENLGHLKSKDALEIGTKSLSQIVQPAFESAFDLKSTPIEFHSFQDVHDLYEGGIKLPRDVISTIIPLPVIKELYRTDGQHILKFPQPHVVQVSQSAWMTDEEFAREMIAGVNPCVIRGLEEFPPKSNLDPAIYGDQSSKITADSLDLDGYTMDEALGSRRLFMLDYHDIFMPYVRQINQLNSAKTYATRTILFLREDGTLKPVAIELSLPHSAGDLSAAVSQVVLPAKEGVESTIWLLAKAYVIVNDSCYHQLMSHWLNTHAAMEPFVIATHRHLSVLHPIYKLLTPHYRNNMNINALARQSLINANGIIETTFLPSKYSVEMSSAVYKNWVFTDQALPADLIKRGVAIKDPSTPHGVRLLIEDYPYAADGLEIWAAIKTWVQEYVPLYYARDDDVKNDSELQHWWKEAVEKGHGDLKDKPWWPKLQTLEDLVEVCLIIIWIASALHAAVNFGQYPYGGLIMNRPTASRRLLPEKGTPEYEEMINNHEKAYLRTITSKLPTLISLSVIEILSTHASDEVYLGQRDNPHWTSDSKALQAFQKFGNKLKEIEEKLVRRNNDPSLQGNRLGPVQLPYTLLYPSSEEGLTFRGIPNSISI
Summary of the method: (§1)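 Soybean LOX-1 (supplied lyophilized) kinetic assay. Enzyme pre-incubated with inhibitor 5 min, then linoleic acid added. Conversion to the cis,trans-hydroperoxide followed at 234 nm at 30 °C with continuous soft shaking. Readings every 30 s for 10 min; rate taken as the 0–3 min slope. Three inhibitor concentrations tested against three substrate concentrations. Inhibition type assigned by nonlinear Michaelis–Menten fitting and Lineweaver–Burk plots. At least four experiments, each in triplicate.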

[3] = biological target: T3, Polyunsaturated fatty acid 5-lipoxygenase (Homo sapiens) (UniProt P09917); test: Inhibition of 5-LOX-mediated LTB4 production in human neutrophils using arachidonic acid as substrate at 40 uM preincubated for 10 mins followed by substrate addition measured after 8 mins by enzyme immunoassay relative to control
T3 sequence (whole entry): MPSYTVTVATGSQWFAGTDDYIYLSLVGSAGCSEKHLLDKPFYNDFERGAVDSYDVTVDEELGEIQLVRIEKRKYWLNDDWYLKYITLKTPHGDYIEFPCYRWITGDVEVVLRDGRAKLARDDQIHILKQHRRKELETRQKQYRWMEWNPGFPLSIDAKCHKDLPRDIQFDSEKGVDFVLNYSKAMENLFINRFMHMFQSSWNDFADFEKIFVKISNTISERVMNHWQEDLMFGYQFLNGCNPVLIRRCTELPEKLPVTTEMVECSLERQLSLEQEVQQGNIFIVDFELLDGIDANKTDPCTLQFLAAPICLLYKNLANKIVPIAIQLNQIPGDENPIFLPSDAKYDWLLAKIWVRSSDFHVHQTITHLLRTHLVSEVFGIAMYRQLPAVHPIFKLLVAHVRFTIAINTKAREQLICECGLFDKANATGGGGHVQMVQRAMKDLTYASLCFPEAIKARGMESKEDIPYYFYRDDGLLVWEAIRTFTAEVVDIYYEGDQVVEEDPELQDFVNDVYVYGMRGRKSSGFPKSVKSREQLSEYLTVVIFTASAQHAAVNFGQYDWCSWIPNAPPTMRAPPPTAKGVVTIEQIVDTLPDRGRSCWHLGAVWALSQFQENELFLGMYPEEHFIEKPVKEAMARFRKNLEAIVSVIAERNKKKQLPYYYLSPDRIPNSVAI
Summary of the method: (§2)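 Isolated human neutrophils held in HBSS on ice; viability checked by trypan blue. Cells at 3.5×10^6 cells/mL equilibrated 10 min at 37 °C. Flavonoids (0.15–40 μM) pre-incubated 10 min, then A23187 (5 μM) plus arachidonic acid (10 μg/mL) added for 8 min. Stopped with cold methanol and centrifuged 13,000 g, 1 min, 4 °C. LTB4 measured by EIA and expressed as % inhibition of control. NDGA (1 μM) positive control. At least three experiments.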

[4] = biological target: T2, Seed linoleate 13S-lipoxygenase-1; test: Uncompetitive inhibition of soybean LOX-1 using linoleic acid as substrate preincubated for 5 mins followed by substrate addition by Lineweaver-Burk plot analysis
Summary of the method: as §1, with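 “added.” for “added. Conversion to the cis,trans-hydroperoxide followed at 234 nm at 30 °C with continuous soft shaking.”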

[5] = biological target: T4, Polyunsaturated fatty acid 5-lipoxygenase (Homo sapiens, UniProt P09917); test: Inhibition of 5-LOX-mediated LTB4 production in human neutrophils using arachidonic acid as substrate preincubated for 10 mins followed by substrate addition measured after 8 mins by enzyme immunoassay
T4 sequence (P09917 whole entry): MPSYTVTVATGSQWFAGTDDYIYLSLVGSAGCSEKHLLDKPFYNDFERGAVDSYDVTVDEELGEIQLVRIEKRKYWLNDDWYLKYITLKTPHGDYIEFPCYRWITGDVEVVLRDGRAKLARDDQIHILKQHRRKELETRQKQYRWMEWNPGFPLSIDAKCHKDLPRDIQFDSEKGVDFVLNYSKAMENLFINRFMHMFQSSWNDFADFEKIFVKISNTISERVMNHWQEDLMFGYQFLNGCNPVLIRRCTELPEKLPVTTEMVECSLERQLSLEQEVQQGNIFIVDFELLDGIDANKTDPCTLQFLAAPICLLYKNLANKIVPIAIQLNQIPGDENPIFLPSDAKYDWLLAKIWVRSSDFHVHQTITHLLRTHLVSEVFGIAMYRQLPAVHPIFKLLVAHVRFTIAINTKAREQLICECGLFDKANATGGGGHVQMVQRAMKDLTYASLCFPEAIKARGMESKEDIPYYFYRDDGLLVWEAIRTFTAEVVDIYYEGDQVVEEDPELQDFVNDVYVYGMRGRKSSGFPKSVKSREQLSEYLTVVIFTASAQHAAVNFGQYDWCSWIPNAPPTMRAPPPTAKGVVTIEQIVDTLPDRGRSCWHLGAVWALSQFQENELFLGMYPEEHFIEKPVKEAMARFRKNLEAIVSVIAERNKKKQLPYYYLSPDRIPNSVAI
Summary of the method: as §2, with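 “blue.” for “blue. Cells at 3.5×10^6 cells/mL equilibrated 10 min at 37 °C.”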

[6] = biological target: T3, Polyunsaturated fatty acid 5-lipoxygenase (Homo sapiens); test: Inhibition of 5-LOX-mediated LTB4 production in human neutrophils using arachidonic acid as substrate at 0.15 to 40 uM preincubated for 10 mins followed by substrate addition measured after 8 mins by enzyme immunoassay relative to control; summary of the method: as §2

Row | Compound | Activity [1] | inhibition [3] | also measured
1 | O=c1cc(-c2ccc(O)cc2)oc2cccc(O)c12 | Active | 29.8% | Ki [2]: 103 µM
2 | O=c1cc(-c2ccc(O)c(O)c2)oc2cc(O)cc(O)c12 [LUTEOLIN] | Active |  | Ki [4]: 122 µM; IC50 [5]: 1.6 µM
3 | O=C1CC(c2ccc(O)c(O)c2)Oc2cc(O)cc(O)c21 (racemic) |  | 53.4% | 
4 | O=c1cc(-c2ccccc2)oc2ccccc12 |  | < 50% | 
5 | O=c1cc(-c2cccc(O)c2)oc2cc(O)cc(O)c12 | Active | 52% | Ki [4]: 95.4 µM
6 | COc1ccc(-c2cc(=O)c3c(O)cc(O)cc3o2)cc1O |  |  | inhibition [6]: inactive
7 | O=c1cc(-c2ccc(O)c(O)c2)oc2cccc(O)c12 | Active |  | Ki [4]: 18 µM; IC50 [5]: 2.9 µM
8 | O=C1CC(c2ccc(O)cc2)Oc2cc(O)cc(O)c21 (racemic) |  | < 50% | 
9 | O=c1cc(-c2ccc(O)cc2)oc2cc(O)ccc12 |  | < 50% | 
10 | O=c1cc(-c2ccccc2)oc2cc(O)cc(O)c12 [CHRYSIN] | Active | < 50% | Ki [2]: 19.4 µM
11 | COc1ccc(-c2cc(=O)c3c(O)cc(O)cc3o2)cc1 | Active | Active | 
12 | O=c1cc(-c2cccc(O)c2)oc2ccccc12 |  | < 50% | 
